Results from different studies.
Lines come from different studies, so protocols differ.

CNS(=O)(=O)c1ccc(Nc2ncc(C(F)(F)F)c(N3CCC[C@](C)(O)C3)n2)c(C)c1  Papp A→B (MDCK; Caco-2; 1 µM, 2 h, pH 7.4): 16 ×10⁻⁶ cm/s
O=c1c2c([nH]c3ccc(Oc4ccc(OC(F)(F)F)cc4)cc13)CCCC2  half-life (metabolic stability; mouse, liver microsomes; 1 µM, pH 7.4): 35.5 min
COc1ccc(N2CCN(CC(=O)Nc3ccc(C4=NN(C(C)=O)C(c5ccc(Br)cc5)C4)cc3)CC2)cc1 (stereo not drawn)  viability (MCF-10A; cell growth or viability, MTT; 50 µM, 96 h): 86%
Cc1cc(S(=O)(=O)N[C@H]2CC[C@H](N3CCN(CC4CCN(c5cccc6c5n(C)c(=O)n6C5CCC(=O)NC5=O)CC4)CC3)CC2)ccc1Nc1ncc(C(F)(F)F)c(N2CCC[C@](C)(O)C2)n1 (stereo partly drawn)  Papp A→B (MDCK; Caco-2; 1 µM, 2 h, pH 7.4): 0.7 ×10⁻⁶ cm/s
O=C(CN1CCN(c2ccc(Cl)cc2)CC1)Nc1ccc(C(=O)C=Cc2ccco2)cc1  viability (MCF-10A; cell growth or viability, MTT; 50 µM, 96 h): 90%
COc1ccc(-c2nn(-c3ccccc3)cc2C=Nc2c(N)nc(S)nc2O)cc1  CC50 (MCF-10A; cell growth or viability; 48 h): > 40 µM
Cc1cc(S(=O)(=O)N[C@]2(C)C[C@H](N3CCN(CC4CCN(c5ccc6c(c5F)n(C)c(=O)n6C5CCC(=O)NC5=O)CC4)CC3)C2)ccc1Nc1ncc(C(F)(F)F)c(N2CCC[C@](C)(O)C2)n1 (stereo partly drawn)  Papp A→B (MDCK; Caco-2; 1 µM, 2 h, pH 7.4): 3.2 ×10⁻⁶ cm/s
O=c1c2ccccc2[nH]c2cc(Oc3ccc(OC(F)(F)F)cc3)ccc12  half-life (metabolic stability; mouse, liver microsomes; 1 µM, pH 7.4): 26.9 min
C[C@H]1Oc2cc(cnc2N)-c2c(nn(C)c2C#N)CN(C)C(=O)c2ccc(F)cc21  concentration (male Sprague-Dawley rat, brain; oral, 10 mg/kg, 1 h, single dose): 495 ng/g
CNS(=O)(=O)c1ccc(Nc2ncc(C(F)(F)F)c([C@H]3CC[C@](C)(O)CC3)n2)c(C)c1  Papp A→B (MDCK; Caco-2; 1 µM, 2 h, pH 7.4): 12.3 ×10⁻⁶ cm/s
O=c1c2ccc(Oc3ccccc3OC(F)(F)F)cc2[nH]c2cc(Cl)cc(F)c12  half-life (metabolic stability; mouse, liver microsomes; 1 µM, pH 7.4): 43.4 min
Nc1nc(S)nc(O)c1N=Cc1cn(-c2ccccc2)nc1-c1ccccc1  CC50 (MCF-10A; cell growth or viability; 48 h): > 30 µM
CNS(=O)(=O)c1ccc(Nc2ncc(C(F)(F)F)c(N3CCC(C)(O)CC3)n2)c(C)c1  Papp A→B (MDCK; Caco-2; 1 µM, 2 h, pH 7.4): 9 ×10⁻⁶ cm/s
O=c1c2ccc(OCc3cccc(OC(F)(F)F)c3)cc2[nH]c2ccc(Cl)c(F)c12  half-life (metabolic stability; mouse, liver microsomes; 1 µM, pH 7.4): > 60 min
Cc1cc(S(=O)(=O)NC2CC(N3CCN(CC4CCN(c5ccc6c(c5F)n(C)c(=O)n6C5CCC(=O)NC5=O)CC4)CC3)C2)ccc1Nc1ncc(C(F)(F)F)c(N2CCCC(C)(O)C2)n1 (stereo not drawn)  Papp A→B (MDCK; Caco-2; 1 µM, 2 h, pH 7.4): 1.9 ×10⁻⁶ cm/s
COc1ccc(N2CCN(CC(=O)Nc3ccc(C(=O)C=Cc4ccco4)cc3)CC2)cc1  viability (MCF-10A; cell growth or viability, MTT; 50 µM, 96 h): 82%
CCCCN(CCCC)CCCOc1ccc2c(=O)c3c([nH]c2c1)CCCC3  half-life (metabolic stability; mouse, liver microsomes; 1 µM, pH 7.4): 38.3 min
COc1ccc(C2CC(c3ccc(NC(=O)CN4CCN(c5ccc(Cl)cc5)CC4)cc3)=NN2C(C)=O)cc1 (stereo not drawn)  viability (MCF-10A; cell growth or viability, MTT; 50 µM, 96 h): 86%
O=c1c2cc(F)c(Oc3ccc(OC(F)(F)F)cc3)cc2[nH]c2cc(Cl)cc(F)c12  half-life (metabolic stability; mouse, liver microsomes; 1 µM, pH 7.4): > 60 min
COc1ccc(N2CCN(CC(=O)Nc3ccc(C4=NN(C(C)=O)C(c5cc(OC)c(OC)c(OC)c5)C4)cc3)CC2)cc1 (stereo not drawn)  viability (MCF-10A; cell growth or viability, MTT; 50 µM, 96 h): 91%
O=c1c2c([nH]c3cc(Oc4cccc(OC(F)(F)F)c4)ccc13)CCCC2  half-life (metabolic stability; mouse, liver microsomes; 1 µM, pH 7.4): > 60 min
CC(=O)N1N=C(c2ccc(NC(=O)CN3CCN(c4ccc(Cl)cc4)CC3)cc2)CC1c1ccc(Cl)cc1Cl (stereo not drawn)  viability (MCF-10A; cell growth or viability, MTT; 50 µM, 96 h): 91%
CNS(=O)(=O)c1ccc(Nc2ncc3cc(Cl)c(=O)n(C4CCCC4)c3n2)c(C)c1  Papp A→B (MDCK; Caco-2; 1 µM, 2 h, pH 7.4): 3.6 ×10⁻⁶ cm/s
COc1ccc(N2CCN(CC(=O)Nc3ccc(C4=NN(C(C)=O)C(c5ccccc5)C4)cc3)CC2)cc1 (stereo not drawn)  viability (MCF-10A; cell growth or viability, MTT; 50 µM, 96 h): 87%
Cc1cc(S(=O)(=O)NC2CC(N3CCN(CC4CCN(c5ccc(NC6CCC(=O)NC6=O)cc5C)CC4)CC3)C2)ccc1Nc1ncc(C(F)(F)F)c(N2CCC[C@](C)(O)C2)n1 (stereo partly drawn)  Papp A→B (MDCK; Caco-2; 1 µM, 2 h, pH 7.4): 3.5 ×10⁻⁶ cm/s
COc1ccc(N2CCN(CC(=O)Nc3ccc(C(=O)C=Cc4ccc(C)cc4)cc3)CC2)cc1  viability (MCF-10A; cell growth or viability, MTT; 50 µM, 96 h): 90%
CN(C)CCOc1ccc2c(=O)c3c([nH]c2c1)CCCC3  half-life (metabolic stability; mouse, liver microsomes; 1 µM, pH 7.4): 34.3 min
